ChEMBL document CHEMBL3352791, “Thioaryl naphthylmethanone oxime ether analogs as novel anticancer agents” (J Med Chem, 2014)

How the values were obtained:
Ishikawa = test: Antiproliferative activity against human ER-positive Ishikawa cells after 24 hrs by MTT assay; type: functional, cell-based
[1] = Antiproliferative activity against human prostate, androgen receptor positive DU145 cells after 24 hrs by MTT assay; type: functional, cell-based, DU-145
HeLa = test: Antiproliferative activity against human HeLa cells after 24 hrs by MTT assay; type: functional, cell-based
MCF7 [2] = test: Antiproliferative activity against human ER-negative MCF7 cells after 24 hrs by MTT assay; type: functional, cell-based
MDA-MB-231 [3] = test: Antiproliferative activity against human ER-positive MDA-MB-231 cells after 24 hrs by MTT assay; type: functional, cell-based
MCF7 [4] = test: Antiproliferative activity against human ER-negative MCF7 cells after 72 hrs by MTT assay; type: functional, cell-based; details: MCF7, 72 h
in vitro = details: human, MCF10A cells versus
[5] = Cytotoxicity against human MCF10A cells after 72 hrs by MTT assay; type: ADME, cell-based; details: MCF-10A
[6] = Safety index, ratio of IC50 for human MCF10A cells to EC50 for human ER-positive MDA-MB-231 cells; details: MCF10A cells versus
MDA-MB-231 [7] = test: Antiproliferative activity against human ER-positive MDA-MB-231 cells after 72 hrs by MTT assay; type: functional, cell-based; details: MDA-MB-231, 72 h
[8] = Safety index, ratio of IC50 for human MCF10A cells to EC50 for human SW620 cells; type: toxicity, cell-based, SW-620; details: MCF10A cells versus SW620 cells, read-out: Ratio IC50/EC50
Procedure, shortened: (§1)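 Safety index is the IC50 in the normal cells divided by the EC50 in the cancer cells. Both values come from MTT assays: cells in DMEM with 10% FBS, serum-starved 4 h, then exposed to compound across a 100nM-50µM dose range with 0.1% DMSO as vehicle control.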

[9] = Antiproliferative activity against human DLD1 cells after 24 hrs by MTT assay; type: functional, cell-based; details: DLD-1, 24 h
Procedure, shortened: (§2)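 MTT viability: cells seeded at 1×10^4 per well in DMEM with 10% FBS, left to adhere overnight, then serum-starved 4 h. Compounds were given at a range of doses, with 0.1% DMSO vehicle as control. EC50 was taken from dose-response curves spanning 100nM-50µM. Data are mean ± SEM from at least three independent experiments.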

[10] = Safety index, ratio of IC50 for human MCF10A cells to EC50 for human COLO205 cells; type: toxicity, cell-based, COLO 205; details: MCF10A cells versus COLO205 cells, read-out: Ratio IC50/EC50; procedure, shortened: as §1
[11] = Antiproliferative activity against human HCT116 cells after 24 hrs by MTT assay; type: functional, cell-based; details: HCT-116, 24 h; procedure, shortened: as §2
[12] = Safety index, ratio of IC50 for human MCF10A cells to EC50 for human HCT116 cells; type: toxicity, cell-based, MCF-10A; details: MCF10A cells versus HCT116 cells, read-out: Ratio IC50/EC50; procedure, shortened: as §1
[13] = Antiproliferative activity against human COLO205 cells after 24 hrs by MTT assay; type: functional, cell-based; details: COLO 205, 24 h; procedure, shortened: as §2
HEK293 = test: Antiproliferative activity against HEK293 cells after 24 hrs by MTT assay; type: functional, cell-based; details: Homo sapiens, HEK293, 24 h; procedure, shortened: as §2
[14] = Safety index, ratio of IC50 for human MCF10A cells to EC50 for human DLD1 cells; type: toxicity, cell-based, MCF-10A; details: MCF10A cells versus DLD1 cells, read-out: Ratio IC50/EC50; procedure, shortened: as §1
SW-620 = test: Antiproliferative activity against human SW620 cells after 24 hrs by MTT assay; type: functional, cell-based; details: SW-620, 24 h; procedure, shortened: as §2

Compound | EC50 (Ishikawa; Homo sapiens, Ishikawa, 24 h) | EC50 ([1]; Homo sapiens, DU-145, 24 h) | EC50 (HeLa; Homo sapiens, HeLa, 24 h) | EC50 (MCF7 [2]; Homo sapiens, MCF7, 24 h) | EC50 (MDA-MB-231 [3]; Homo sapiens, MDA-MB-231, 24 h) | further results
CSc1ccc(/C(=N\OCCCN2CCOCC2)c2cccc3ccccc23)cc1 | > 50 µM | > 50 µM | > 50 µM | > 50 µM | > 50 µM | 
COc1ccc(/C(=N\OCCN(C(C)C)C(C)C)c2cccc3ccccc23)cc1 | > 50 µM | > 50 µM | > 50 µM | 23 µM | > 50 µM | 
CCN(CCCCO/N=C(\c1ccc(SC)cc1)c1cccc2ccccc12)Cc1ccccc1 | > 50 µM | > 50 µM | 10 µM | > 50 µM | > 50 µM | 
CSc1ccc(/C(=N\OCCN2CCCCCC2)c2cccc3ccccc23)cc1 | > 50 µM | > 50 µM | > 50 µM | > 50 µM | > 50 µM | 
CSc1ccc(/C(=N\OCCN(C(C)C)C(C)C)c2cccc3ccccc23)cc1 | > 50 µM | > 50 µM | > 50 µM | > 50 µM | > 50 µM | 
CSc1ccc(/C(=N\OCCCN(C)C)c2cccc3ccccc23)cc1 | 7 µM | 9.5 µM | 8 µM | 8 µM | 7.2 µM | EC50 (MCF7 [4]): 1 µM; selectivity ratio (in vitro): 30; IC50 [5]: 30 µM; selectivity ratio [6]: 5.3; EC50 (MDA-MB-231 [7]): 5.6 µM
CC/C(=C(\c1ccc(O)cc1)c1ccc(OCCN(C)C)cc1)c1ccccc1 [AFIMOXIFENE] | 11.5 µM | 10 µM |  | 8.8 µM | 8 µM | selectivity ratio [6]: 1.28; EC50 (MDA-MB-231 [7]): 7.8 µM
COc1ccc(/C(=N\OCCN2CCCC2)c2cccc3ccccc23)cc1 | > 50 µM | > 50 µM | 20 µM | 25 µM | > 50 µM | 
CCN(CC)CCO/N=C(\c1ccc(SC)cc1)c1cccc2ccccc12 [listing 1 of 4 here] |  |  |  |  |  | EC50 (Ishikawa; ishikawa): 20 µM; EC50 ([1]; du-145): 20 µM; EC50 (MCF7 [2]; mcf7): 18.5 µM; EC50 (MDA-MB-231 [3]; mda-mb-231): 14.8 µM
CSc1ccc(/C(=N\OCCCN2CCCCC2)c2cccc3ccccc23)cc1 | 12 µM | 15 µM | 6.5 µM | 5 µM | 20 µM | EC50 (MCF7 [4]): 5 µM; selectivity ratio (in vitro): 2; IC50 [5]: 10 µM; selectivity ratio [6]: 0.5; EC50 (MDA-MB-231 [7]): 20 µM
CSc1ccc(/C(=N\OCCCCNCCc2ccccc2)c2cccc3ccccc23)cc1 | > 50 µM | > 50 µM | > 50 µM | 18 µM | 20 µM | 
CCN(CC)CCO/N=C(\c1ccc(SC)cc1)c1cccc2ccccc12 [listing 2 of 4 here] |  |  |  |  |  | EC50 (Ishikawa; ishikawa): 25 µM; EC50 ([1]; du-145): 25 µM; EC50 (HeLa; hela): 20 µM; EC50 (MCF7 [2]; mcf7): 13.5 µM; EC50 (MDA-MB-231 [3]; mda-mb-231): 8.8 µM
CSc1ccc(/C(=N\O)c2cccc3ccccc23)cc1 | > 50 µM | > 50 µM | 18 µM | 18 µM | 20 µM | 
COc1ccc(/C(=N\OCCN2CCCCC2)c2cccc3ccccc23)cc1 | > 50 µM | > 50 µM | 15 µM | 18 µM | > 50 µM | 
COc1ccc(/C(=N\OCCN2CCCCCC2)c2cccc3ccccc23)cc1 | > 50 µM | 35 µM | 20.5 µM | 25 µM | 30 µM | 
CCOC(=O)CO/N=C(\c1ccc(SC)cc1)c1cccc2ccccc12 | > 50 µM | > 50 µM | 18 µM | 30 µM | 35 µM | 
COc1ccc(/C(=N\OCCN2CCOCC2)c2cccc3ccccc23)cc1 | > 50 µM | > 50 µM | > 50 µM | 20 µM | 25 µM | 
CSc1ccc(/C(=N\OCCCCN2CCCC2)c2cccc3ccccc23)cc1 | > 50 µM | > 50 µM | > 50 µM | > 50 µM | > 50 µM | 

Compound | EC50 (Ishikawa; Homo sapiens, Ishikawa, 24 h) | EC50 ([1]; Homo sapiens, DU-145, 24 h) | EC50 (HeLa; Homo sapiens, HeLa, 24 h) | EC50 (MCF7 [2]; Homo sapiens, MCF7, 24 h) | EC50 (MDA-MB-231 [3]; Homo sapiens, MDA-MB-231, 24 h) | further results
CCN(CC)C(=O)CO/N=C(\c1ccc(SC)cc1)c1cccc2ccccc12 | > 50 µM | > 50 µM | 25 µM | 28 µM | 30 µM | 
CCCCC(CC)CNCCCO/N=C(\c1ccc(OC)cc1)c1cccc2ccccc12 (configuration not stated) | > 50 µM | > 50 µM | > 50 µM | > 50 µM | > 50 µM | 
CSc1ccc(/C(=N\OCCN2CCOCC2)c2cccc3ccccc23)cc1 | > 50 µM | > 50 µM | > 50 µM | > 50 µM | > 50 µM | 
CCN(CC)CCO/N=C(\c1ccc(SC)cc1)c1cccc2ccccc12 [listing 3 of 4 here] |  |  |  |  |  | EC50 (Ishikawa; ishikawa): > 50 µM; EC50 ([1]; du-145): > 50 µM; EC50 (HeLa; hela): > 50 µM; EC50 (MCF7 [2]; mcf7): > 50 µM; EC50 (MDA-MB-231 [3]; mda-mb-231): > 50 µM
CCCCN(C)CCCO/N=C(\c1ccc(SC)cc1)c1cccc2ccccc12 | > 50 µM | > 50 µM | 8 µM | > 50 µM | > 50 µM | 
CCN(CC)CCO/N=C(\c1ccc(OC)cc1)c1cccc2ccccc12 | > 50 µM | > 50 µM | > 50 µM | 20 µM | > 50 µM | 
CCN(CC)CCO/N=C(\c1ccc(SC)cc1)c1cccc2ccccc12 [listing 4 of 4 here] |  |  |  |  |  | EC50 (Ishikawa; ishikawa): 15 µM; EC50 ([1]; du-145): 18.5 µM; EC50 (MCF7 [2]; mcf7): 14.8 µM; EC50 (MDA-MB-231 [3]; mda-mb-231): 11.2 µM
CSc1ccc(/C(=N\OCCCCN2CCCCC2)c2cccc3ccccc23)cc1 | 18 µM | 7.5 µM | 18 µM | 8 µM | 18 µM | EC50 (MCF7 [4]): 8 µM; selectivity ratio (in vitro): 1.2; IC50 [5]: 10 µM; selectivity ratio [6]: 0.5; EC50 (MDA-MB-231 [7]): 18 µM
CSc1ccc(/C(=N\OC(C)CN(C)C)c2cccc3ccccc23)cc1 (configuration not stated) | > 50 µM | > 50 µM | > 50 µM | > 50 µM | > 50 µM | 
CSc1ccc(/C(=N\OCCCN2CCC(C)CC2)c2cccc3ccccc23)cc1 | > 50 µM | 10 µM | > 50 µM | 6.5 µM | 20 µM | 
CSc1ccc(/C(=N\OCCN2CCCCC2)c2cccc3ccccc23)cc1 | 10 µM | 10 µM | 13.5 µM | 13.5 µM | 8.8 µM | 
O=C(c1ccc(OCCN2CCCCC2)cc1)c1c(-c2ccc(O)cc2)sc2cc(O)ccc12 [RALOXIFENE] | 20 µM | > 50 µM |  | 23 µM | 30 µM | 
O=c1[nH]cc(F)c(=O)[nH]1 [FLUOROURACIL] |  |  |  |  |  | selectivity ratio [8]: 0.97; EC50 [9]: 16.3 µM; selectivity ratio [10]: 1.2; EC50 [11]: > 50 µM; selectivity ratio [12]: 0.97; EC50 [13]: 38.1 µM; IC50 (HEK293): 48.7 µM; selectivity ratio [14]: 2.98; EC50 (SW-620): > 50 µM
CSc1ccc(/C(=N\OCCN(C)C)c2cccc3ccccc23)cc1 | 9 µM | 15 µM | 14 µM | 14 µM | 12.8 µM | 
COc1ccc(/C(=N\OCCN(C)C)c2cccc3ccccc23)cc1 | > 50 µM | > 50 µM | 23 µM | 15 µM | > 50 µM | 
CSc1ccc(/C(=N\OCCN2CCCC2)c2cccc3ccccc23)cc1 | 6 µM | 9.5 µM | 6.6 µM | 6.6 µM | 5.01 µM | EC50 (MCF7 [4]): 5 µM; selectivity ratio (in vitro): 1.1; IC50 [5]: 5.5 µM; selectivity ratio [6]: 1.4; EC50 (MDA-MB-231 [7]): 3.8 µM
COc1ccc(/C(=N\OC(C)CN(C)C)c2cccc3ccccc23)cc1 (configuration not stated) | > 50 µM | > 50 µM | > 50 µM | > 50 µM | > 50 µM | 
COc1ccc(/C(=N\OCCCN(C)C)c2cccc3ccccc23)cc1 | > 50 µM | > 50 µM | > 50 µM | 20.5 µM | > 50 µM | 
